# Assay outcomes from PubChem.
# GSK3A inh: inhibitors of human GSK-3 alpha kinase; inhibition, % at 10 µM; 320,000 tested, 0.1% active; AID 2650; ADP-Glo luminescence, 60 min;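 active = more than half of replicates show inhibition above 20%; inconclusive = some but at most half of replicates above 20% inhibition; inactive = no replicate shows inhibition above 20%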;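 note: GST-tagged GSK-3 alpha with peptide substrate and 25 µM ATP; 0% = DMSO neutral wells and 100% = GW8510 positive control wells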
# AI-2 QS modul: modulators of Vibrio harveyi AI-2 quorum sensing system; Vibrio harveyi JMH597 AI-2 luminescence/OD600 ratio, 9 h; hits give low values; strain lacks LuxN and CqsS sensors; 0 = neutral-control median; activity change, % at 7.5 µM; 300,000 tested, 0.4% active; in the data active = activity change below about -75%, passing the limit was not always enough; inconclusive = no clear call, values can overlap the other calls;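 note: luminescence divided by OD600 gain over 9 h not by final OD600 alone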
# STK33 inh: human STK33 kinase inhibition; purified STK33, MBP phosphorylation, ADP-Glo luminescence; AID 2661; 320,000 tested, 0.073% active; inhibition, % at 10 µM;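 active = inhibition at or above 25%, using the most active replicate where run in duplicate; inactive = inhibition below 25%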
# Target sequence (Q9BYT3 whole entry, looked up): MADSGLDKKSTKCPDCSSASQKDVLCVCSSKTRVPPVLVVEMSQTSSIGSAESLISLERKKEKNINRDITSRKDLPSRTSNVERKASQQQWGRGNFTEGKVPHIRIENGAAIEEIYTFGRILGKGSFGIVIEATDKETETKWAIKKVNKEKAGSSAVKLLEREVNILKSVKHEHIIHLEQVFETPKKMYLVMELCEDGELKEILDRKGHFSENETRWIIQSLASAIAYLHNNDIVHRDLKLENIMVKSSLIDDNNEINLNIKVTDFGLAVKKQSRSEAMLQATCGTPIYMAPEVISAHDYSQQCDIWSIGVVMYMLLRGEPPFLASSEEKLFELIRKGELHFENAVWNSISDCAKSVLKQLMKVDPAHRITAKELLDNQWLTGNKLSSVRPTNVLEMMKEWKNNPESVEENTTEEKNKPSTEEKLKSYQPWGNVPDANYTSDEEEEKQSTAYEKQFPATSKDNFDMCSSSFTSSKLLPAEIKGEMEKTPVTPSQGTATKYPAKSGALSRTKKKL
# DYRK1A inh: blocks rat Dyrk1A kinase activity; Q63470; ADP-Glo luminescence, NFATc1 peptide; inhibition, % at 12.5 µM; 310,000 tested, 0.43% active; in the data active = inhibition above about 50%;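 note: plate controls were vehicle with enzyme for no effect and no enzyme for full effect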
# GSK3beta inhib: human GSK3beta kinase inhibition | GST-GSK3beta kinase, ADP-Glo luminescence, 60 min; hits give low values | activity score (negative = inhibition), % at 10 µM | 300,000 tested, 0.038% active | AID 2097;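 active = more than half of replicate wells score below -50%, meaning over 50% inhibition versus plate controls; inconclusive = some replicates but at most half score below -50%; inactive = no replicate scores below -50%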;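 note: 0% = median DMSO wells and -100% = median GW8510 positive control wells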
#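 Assay system: GST-fused GSK3beta enzyme, cell-free / Medium: Tris pH 7.5 buffer with MgCl2, DTT, BSA, heparin / Also added: peptide substrate plus 25 µM ATP (final) / Compound: 10 µM single point / Timing: kinase reaction with compound 60 min at room temperature / Detection: ADP-Glo luminescence / Benchmarks: DMSO neutral wells and GW8510 at 20 µM as positive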
# Rce1 inhib: yeast Ras-converting enzyme inhibition | 290,000 tested, 0.27% active | calls only | yeast membranes, quenched prenylated peptide cleavage fluorescence;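 active = fall in fluorescence gain of 50% or more versus controls, with final raw signal at or below 3038400; inconclusive = same 50% fall but final raw signal above 3038400; inactive = fall in fluorescence gain under 50%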;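 note: plate controls were neutral control wells for no effect and wells lacking membranes for full effect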
# JMH597 growth rt: retest Vibrio harveyi JMH597 growth inhibition. shares compounds with AI-2 QS modul. OD600 absorbance, 9 h; lacks LuxN and CqsS sensors. 750 tested, 1% active. growth inhibition, % at 7.5 µM;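 active = every replicate shows growth inhibition above 50%; inconclusive = at least half, but not all, replicates pass that cutoff; inactive = fewer than half of replicates pass it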
# BB721 const-QS lum: retest counter-screen: luminescence loss in constitutive-on quorum sensing strain BB721; 750 tested, 95% active; inhibition, % at 7.5 µM; shares compounds with AI-2 QS modul; AID 2727; Vibrio harveyi BB721 luminescence, 9 h;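 active = inhibition above about 80% in every replicate, not just on average, limit read from the data; inconclusive = at least half of replicates past the limit, but not all; inactive = fewer than half of replicates past the limit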
# BB721 growth rt: retest: inhibitors of Vibrio harveyi BB721 growth | OD600 absorbance, 9 h | shares compounds with AI-2 QS modul | growth inhibition, % at 7.5 µM | 750 tested, 3% active;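 active = every replicate shows growth inhibition above 50%; inconclusive = at least half but not all replicates above 50% inhibition; inactive = under half of replicates above 50% inhibition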
# AI-2 QS JMH597: Vibrio harveyi AI-2 signaling luminescence modulation – JMH597 strain, confirmation; shares compounds with AI-2 QS modul; Vibrio harveyi JMH597 AI-2 quorum sensing luminescence, 9 h; luxN and CqsS knockout, AI-2 only; inhibition, % at 7.5 µM; 750 tested, 97% active; AID 2736;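 active = every replicate shows more than 75% inhibition of signal versus neutral control wells; inconclusive = half to three quarters of replicates exceed 75% inhibition; inactive = fewer than half of replicates exceed 75% inhibition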
# Dyrk1A artifact: ADP-Glo luciferase interference, Dyrk1A counter-screen. shares compounds with DYRK1A inh. ADP-Glo luciferase artifact assay, no Dyrk1A, luminescence. AC50, µM (top dose mostly 12 µM), for the others: at the highest dose activity change, negative = inhibition. 1,300 tested, under 10 active;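 active = fitted half-maximal dose AC50 no more than ten times the top valid tested dose, with luminescence dropping as dose rises; inconclusive = poor fit, or flat fit with 30 to 70% inhibition; inactive = the rest, signal increases included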
# * hit, by the source's call; i = inactive; ? = inconclusive; nt = no result shown. The list is not random: actives were taken first. Their share in the collection is about 0.99%.
SMILES,GSK3A inh,AI-2 QS modul,STK33 inh,DYRK1A inh,GSK3beta inhib,Rce1 inhib,Dyrk1A artifact,others
CCc1nnc(NC(=O)CSc2ccc(-c3ccco3)nn2)s1,-3,-83*,-1,-2,3,i,nt,JMH597 growth rt=15;BB721 const-QS lum=94*;BB721 growth rt=14;AI-2 QS JMH597=96*
O=C(O)c1ccc(NCc2cccnc2)cc1,-4,19,-1,-4,-1,i,nt,
COc1cc(OC)c(C(=O)OCC(=O)NCCC2=CCCCC2)cc1OC,3,17,nt,-3,0,i,nt,
COCCN(C(=O)c1cc(S(=O)(=O)N2CCCCC2)ccc1Cl)c1c(N)n(CC(C)C)c(=O)[nH]c1=O,nt,nt,nt,2,nt,nt,nt,
CS(=O)(=O)Nc1ccc(-c2ccc(/C=C3\SC(N)=NC3=O)o2)cc1,55*,0,-1,84*,0,i,10%,
c1ccc(OCCSc2nc3ccccc3o2)cc1,1,-80*,-1,-6,-2,i,nt,JMH597 growth rt=27;BB721 const-QS lum=94*;BB721 growth rt=7;AI-2 QS JMH597=96*
Cc1cc2n(n1)C(c1ccc3c(c1)OCO3)Nc1c(C)cccc1-2 (stereo not drawn),2,29,0,3,3,i,nt,
O=C(NC(=S)N1CCCCC1)c1csc([N+](=O)[O-])c1,-1,22,-1,1,1,i,nt,
C=CCOC(=O)C1=C(C)NC(=O)NC1c1ccc(Cl)cc1 (stereo not drawn),0,2,1,67*,-2,i,6%,
CCC(C)NC(=O)/C=C/c1cccs1 (stereo not drawn),0,38,1,-4,2,i,nt,
Cc1c(C)c2c(OCC(=O)NCc3cccnc3)cc3c(c2oc1=O)CCC(C)(C)O3,0,10,-2,13,0,i,nt,
Cc1ccc(C(=O)Nc2ccnc(-c3cccnc3)n2)cc1,2,26,nt,60*,-3,i,9%,
O=C(N/N=C/c1ccc(F)c(F)c1)c1cc2c(s1)-c1ccccc1CC2,-2,42,0,0,0,i,nt,
CC(C)=CC(=O)OCC(=O)Nc1cccc([N+](=O)[O-])c1,0,-89*,0,4,-2,i,nt,JMH597 growth rt=11;BB721 const-QS lum=95*;BB721 growth rt=4;AI-2 QS JMH597=97*
COc1ccc(/C=C2\SC(N3CCc4ccccc4C3)=NC2=O)cc1,0,45,1,70*,3,i,6%,
Cc1ccc(CCNC(=O)C2CCN(S(=O)(=O)c3cccc4nonc34)CC2)cc1,-1,-10,-2,57*,14,i,11%,
Cc1cc(OCC(=O)OCC(=O)Nc2cc(S(=O)(=O)N3CCOCC3)ccc2Cl)ccc1Cl,0,nt,0,-2,nt,nt,nt,
NC1=NC(=O)/C(=C/c2cccs2)S1,2,33,1,53*,1,i,11%,
COc1ccc(CNc2oc(-c3ccccc3)nc2C#N)cc1,0,-95*,1,7,1,i,nt,JMH597 growth rt=22;BB721 const-QS lum=98*;BB721 growth rt=-5;AI-2 QS JMH597=99*
O=C(COC(=O)c1ccco1)Nc1nc2ccccc2s1,nt,?,0,2,1,i,nt,JMH597 growth rt=-2;BB721 const-QS lum=94*;BB721 growth rt=11;AI-2 QS JMH597=95*
Cc1cccc(Cl)c1OCCCCn1ccnc1,5,-3,3,56*,1,i,11%,
COC(=O)c1ccc2c(c1)C(=O)/C(=C/c1ccc(O)cc1)O2,-2,7,-1,26,-17,i,nt,
N#C/C(=C/c1cn(-c2ccccc2)nc1-c1cccc(OCc2ccccc2)c1)C(=O)NCCCn1ccnc1,3,27,-2,-4,-2,i,nt,
COc1ccc(CC(=O)Nc2nnc(CC(C)C)s2)cc1S(=O)(=O)N1CCOCC1,nt,nt,nt,-1,nt,nt,nt,
Cc1c(Br)c(=O)oc2c(Br)c(O)ccc12,0,13,-1,77*,1,i,9%,
SMILES,GSK3A inh,AI-2 QS modul,STK33 inh,DYRK1A inh,GSK3beta inhib,Rce1 inhib,Dyrk1A artifact,others
Cc1nnc2c3ccccc3c(-c3cccs3)nn12,nt,9,nt,60*,-15,i,7%,
Cn1c(=O)n(C)c2cc(NC(=O)CCl)ccc21,-3,-88*,0,4,-1,i,nt,JMH597 growth rt=16;BB721 const-QS lum=87*;BB721 growth rt=42;AI-2 QS JMH597=89*
CC(C)(C)NC(=O)C(=O)NC(=O)c1c(F)cccc1Cl,-1,11,-1,63*,-3,i,9%,
O=C(Nc1ccc(Cl)cc1)Nc1ccc(Cl)c(Cl)c1,-1,nt,-1,nt,nt,nt,nt,
Cc1cc(Br)ccc1NC(=O)CN1C(=O)C2CC=CCC2C1=O (stereo not drawn),-3,nt,1,7,nt,nt,nt,
O=C(/C=C/c1ccccc1)Nc1nc(-c2ccncc2)cs1,-9,nt,-1,72*,nt,nt,8%,
Cc1cccc(NC(=O)NCc2ccc3c(c2)OCO3)c1,0,-87*,-1,3,3,i,nt,JMH597 growth rt=-15;BB721 const-QS lum=96*;BB721 growth rt=12;AI-2 QS JMH597=96*
Nc1nc(NCCOCCO)nc(NCc2ccccc2)c1[N+](=O)[O-],46,0,2,0,-20,i,nt,
Fc1ccccc1/C=N/Nc1ncnc2nc[nH]c12,65*,3,8,55*,-36,i,5%,
Nc1cccnc1Oc1ccccc1F,-1,11,-2,-1,-1,i,nt,
O=C(COC(=O)CCc1ccc(S(=O)(=O)N2CCOCC2)cc1)Nc1ccc(Cl)cn1,20,28,-3,6,-18,i,nt,
CC(C)c1ccc(/C=C/C(=O)Nc2nc3ccc([N+](=O)[O-])cc3s2)cc1,-3,25,-1,24,2,i,nt,
O=C(Nc1cccc(-c2nc3ncccc3o2)c1)c1cc2ccccc2o1,-2,12,2,56*,1,i,8%,
COC(=O)[C@]1(C)N[C@H](c2ccc(-c3cccc(Cl)c3)cc2)[C@@H]2C(=O)N(C)C(=O)[C@@H]21,-2,nt,0,9,nt,nt,nt,
O=C(Nc1cnn(Cc2ccc(F)cc2)c1)c1cnccn1,1,-95*,-6,9,-4,nt,nt,JMH597 growth rt=5;BB721 const-QS lum=98*;BB721 growth rt=2;AI-2 QS JMH597=98*
COc1ccc(-c2coc3cc(O)ccc3c2=O)cc1O,10,12,5,57*,-12,nt,9%,
Cc1cc(OCCN2CCOCC2)ccc1Cl,-3,3,-1,0,1,i,nt,
COc1ccc(NC(=O)CSCC(=O)N(C)CC(=O)Nc2ccc(Cl)c(C(F)(F)F)c2)cc1,1,-80*,1,3,1,i,nt,JMH597 growth rt=24;BB721 const-QS lum=89*;BB721 growth rt=-18;AI-2 QS JMH597=91*
